Experimental findings from the RNAGym collection of RNA variant scans (doi:10.1126/science.aae0568) are described below.

The labels stand for the following.
B1: tRNA (parent)
chain: GUUCCGUUGGCGUAAUGGUAACGCGUCUCCCUCCUAAGGAGAAGACUGCGGGUUCGAGUCCCGUACGGAACG

This sample holds only a part of the variants without activity. Bounds are passed on as bounds.

In the series the parent is B1. In words: yeast fitness relative to wild type (ratio to wild type); higher = fitter; tRNA-Arg(CCU), competitive growth, 37 C, YPD. The method, boiled down:
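A pool of Saccharomyces cerevisiae strains, each with a tRNA-Arg(CCU) gene variant at the native genomic locus, was competed in YPD at 37°C for 24 hours across six parallel replicates. The variants had been chemically synthesised at a 3% per-site mutation rate over 69 sites, and gene amplicons before and after competition were read by 100-nucleotide paired-end sequencing. Darwinian fitness relative to wild type rested on changes in genotype frequencies. Genotypes required ≥ 100 starting reads, and estimates < 0.5 were set to 0.5.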
With GUUCCGUUAGCGUAAUGGUAACGCGUCUCCCUCCUAAGCAGAAGACUGCGGGUUCGAGUCCCGUAUGGAACG [G9A G39C C66U], the yeast fitness is 0.606. With GUUCCGUUGGCGUAAUGGUGACGUGUCUCCCUCCUAAGGAGAAGACUGCGGGUUCGAGUCCCGUCCGGAACG [A20G C24U A65C], the yeast fitness stood at 0.653. GUUCCGUUGGCGUAAUGGUAACGGGUCUCCCUCCUAAGGAGAAGACUGCGGGUUCGACUCCCGUACGGAACG [C24G G58C]: the yeast fitness was 0.573. The figure for GUUCCGUUGGCGUAAUGGUAAGGCGUCUCCCUCCUAAGGAGAAGACUGCGGGUUCGAGCCCCGUACGGAACG [C22G U59C] is 0.864; for GUUCGGUUGGCGUCAUGGUAACGCGUCUACGUCCUAAGGAGAAGACUGCGGGUGCGAGUCCCGUACGGAACG [C5G A14C C29A C31G U54G] it is at most 0.5. Turning to GUUCCGAUGGCGUAAUGGUAACACGUCUCCCUCCUAAGGAGAAGACUGCGGGUUCGAGUACCGUACGGAACG [U7A G23A C60A], the yeast fitness is at most 0.5. GUUCCGUUGGCGUAAUGGUUACGCGUCUCCCUCCUAAGGAGAAGCCUGCGGGUUUGUGUCCCGUACGGAACG [A20U A45C C55U A57U]: the yeast fitness was at most 0.5. Regarding GUUCUGUUGGCGUAAUGGUAACGCGUCUCCCUCCUUAGGAGAAGACUGCGGGUUCGAGUCCCGUACGGAACG [C5U A36U], the yeast fitness came to 0.632.

Turning to GUUCCGUUGGCGUAAUGGUAACGCGUCUCUCUCCUAAGGAGAAGACUGCGGGUUCGAGUCCCGUACGAAUCG [C30U G68A A70U], the yeast fitness was 0.577.

For the variant GUUCCGUUGGCGUAUUGGUAACGCGUAUCCCUCCUAAGGAGAAGACUGGGGGUUCGAGUCCCGAACGGAACG [A15U C27A C49G U64A], the yeast fitness is 0.639. The figure for GUUCCGUUGGCGAUAUGGUUACGCGUCUCCCUCCUAAGGAGAAGACUGCGGGUUCGAGUCCCGUACGGAACG [U13A A14U A20U] is 0.835; for GUUCCAUUGGCGUAAUGGUAACGUGUCUCCCUCCUAAGGAGAAGACUGCGGGUUCGAGUCGCGUAUGGAACG [G6A C24U C61G C66U] it is 0.724; for GUCCCGUUGGCGUAAUGGUAACGCGUCUCGCUCCUAAGGAGACGACUGCGGGUUCGAGUCCCGUACCGAACG [U3C C30G A43C G67C] it is at most 0.5. With GUGCCAUUGGCGUGAUGGUAACGCGUCUCCCUCCUAAGGAGAAGACUGCGGGUUGGAGUCCCGUGCGGAACG [U3G G6A A14G C55G A65G] the figure was at most 0.5; with GUUCCGGUGGCGUAAUGGUAAAGCGUCUCCCUCCUAAGGAGAAGACUGCGGGCUCGAGUCCCGUACGGAACG [U7G C22A U53C], at most 0.5. GUUCCGUUGGCGUAAUGGUAACGCGUCUACCUCCUAAGGAGGAGUCUGCAGGUUCGAGUCCCGUACGGAACG [C29A A42G A45U G50A]: the yeast fitness turned out to be 0.534. The figure for GUUCCGUUGGCGUAAUGGUUACGCGUCUCCCUCCUAAGGACAAGACUGCGGGUUCCAGUCCCGUACGCAACG [A20U G41C G56C G68C] is at most 0.5. On to GUUCCGUUAGCGUAAUGGGAACGCGUCUCCCUCCUAAGGAGAAGGCUGCGGGUUCGAGUCCCGUACGGAACG [G9A U19G A45G], for which the yeast fitness is 0.528. The figure for GUUCCGUUGGCGUAAUGGUAACGCGUCUCCCUCCUAAGGAGAAGACUGCAGGUUCGAGUCCCGUACGGAACG [G50A] is 1; for GUUCCGUUGGCGUAGUGGUAACGCGUCUCCCUCCUAAGGAGAAGACUGCGGGUUCGAGUCCCGUGCGGAACG [A15G A65G] it is 0.962; for GUUCCGUUGGCGUAAUGGUAACGCGUCUCCCUCCUAAGGAGAAGACGGCGGGUUCGAGUCCCGUACGGACCG [U47G A70C] it is 0.685. Regarding GUUCCGUUGGCGUACUGGUAUCGCGUCUCCCUCAUAAGGAGAAGACUGCGGGUUCGAGUCCCGUACGGAACG [A15C A21U C34A], the yeast fitness was at most 0.5. Consider GUUCCGUUGGCGUAAUGGUAACGCGUCUCCCUCCUAAGGGGAAGGCUGCGGAUUCGAGUCCCGUACGGAACG [A40G A45G G52A], for which the yeast fitness was at most 0.5. The figure for GUUCCGUUGGCGUAAUGGUAACGCGUCUCCCUCCUACGGGGAAGACUGCGGCUUCGAGCCCCGUUUGGAACG [A37C A40G G52C U59C A65U C66U] is at most 0.5; for GUUCUGUUGGCGUAAUGGUAACGCGUCUCCCUCCUAAGGAGAAGACUGCGGGUUCGAGUCCCGUAGGCAACG [C5U C66G G68C] it is 0.541; for GUUCGGUUGGGGUCAUGGUAACGCGUCUCCCUCCGAAGGAGAAGCCCGCGGGUUCGAGUCCCGAACGGAACG [C5G C11G A14C U35G A45C U47C U64A] it is at most 0.5. As to GUUCCGUUGGCGUAACGGUAACGCGUGUCCCUACUAACGAGGAGACUGCGGGUUCGAGUCCCGUACGGAACG [U16C C27G C33A G38C A42G], the yeast fitness stood at 0.884. For GUUCCGUUGGCGUAAUGGUAACGCGUCUCCCUCCUAAGGGGAGCACUGCGGGUUCGAGUCCCGUACGGAACG [A40G A43G G44C], the yeast fitness was at most 0.5.

Regarding GUUCCGUUGGCGUAAUGGUAACGCGUCGCCCUCCUAAGGAGAGAACUGCGGGUUCGAGUCCCGUACGGAACG [U28G A43G G44A], the yeast fitness is at most 0.5. The figure for GUUCCGUUGGCGUAAUCGUAACGCGUCUCACUCGUACGGAGAAGACUGCGGGCUCGAGUCCCCUACGGAACG [G17C C30A C34G A37C U53C G63C] is at most 0.5.

As for GUUCCAUUGGCGUAAUGCUACCGCGUCUCCCUACUAAGGAGAAGACUGCGGGUUCGAGUCCCGUACGGAACG [G6A G18C A21C C33A], the yeast fitness is 0.605. The figure for GUUUCGUUGGCGUAAUGGUCACGCGUCUCCCUCCUAAGGUGAAGACUGCGGGUUGGAGUCCCGUACGGAACG [C4U A20C A40U C55G] is 0.578; for GUUCCGUUGGGGUGAUGGUAACGCGUCUCCCUCCAAAGGAGAAGACUGCGGGUUCGAGUCCCGUAUGGAACG [C11G A14G U35A C66U] it is 0.535; for GUUCCGUUGGCGUAAUGGUAACGCGUCUCCCUCCUCCGGAGAAGACUGCGGGUUCGAGUCCCGUACGGAACG [A36C A37C] it is 0.54. Take GUUCUGUUGGCGUAAUGGUUACGUGUUUCCCUCCUAAGGAGAAGGCUGCGGGUUCGAGUCCCGUACGGAACG [C5U A20U C24U C27U A45G]: the yeast fitness was at most 0.5.

As for GUUCCGUUGGCGUAAUGGGAACGCGUCCCCCUCCUAGGGAGAAGACUGCGGGUUCGAGUCCCGUAUGGUACG [U19G U28C A37G C66U A69U], the yeast fitness came out at 0.524. In the case of GUUCCGUUGGCGUAAUGGAAACGCGUCUCCCUCCUAUGGAGAAGACUGCGGGUUGGAGUCCCGAACGGAACG [U19A A37U C55G U64A], the yeast fitness is at most 0.5. GUUUCGUUGGCGUAAUGGUAACGCGUCUCACUCCUAAGGAGAAGUCUGCGGGUUCGAGUCCCGUACGGAACG [C4U C30A A45U]: the yeast fitness stood at 0.77.
